Source: article PMC12067261 (Proceedings of the National Academy of Sciences of the …, 2025)
Values after ≈ are worked out from the molar mass of the structure shown. Values joined by “and” are separate entries in the source; they are usually repeats but may differ in a detail not shown here. Equal entries are not always repeated. Where two headings read alike, the source gives them in different places.

How the values were obtained:
[1] = test system: Mab ATCC19977 (wild type); type: cell-based, Mycobacterium abscessus subsp. abscessus; settings: concentration that inhibits 90% growth
[2] = test system: Mab ATCC19977 replicating cultures; test: microbe, parasite or virus in culture; type: cell-based, Mycobacterium abscessus subsp. abscessus
[3] = test system: intracellular M. abscessus ATCC 19977 pTEC27 in THP-1 macrophages; test: Growth inhibition of intracellular Mab in THP-1 derived macrophages; type: cell-based, Mycobacterium abscessus; settings: Mycobacteroides abscessus, ATCC19977, THP-1, read-out: MacIC50
Caseum binding = type: in vitro ADME
[4] = Pharmacokinetic studies in mice; type: in vivo, CD-1 mice
[5] = test system: THP-1 derived macrophages; test: Uptake into THP-1 macrophages; type: in vitro ADME; settings: intracellular to extracellular concentration ratio
CYP3A4 mRNA = test: CYP3A4 induction at the mRNA level in human hepatocytes; type: in vitro ADME
HepG2 cells = test: Cytotoxicity assays; type: cell-based, human; settings: indirect measure of selectivity
[6] = test system: M. abscessus subsp. abscessus ATCC 19977; test: Efficacy in the GM-CSF KO mouse model of acute Mab infection; type: in vivo, GM-CSF KO (B6.129S-Csf2tm1Mlg/J) mice; settings: 7 daily oral doses, 25 mg/kg
Mab ATCC19977 = test: Spontaneous mutant selection; type: cell-based, Mycobacterium abscessus; settings: solid medium containing 4× MIC
[7] = test system: 76 M. abscessus clinical isolates covering the 3 Mab subspecies; test: microbe, parasite or virus in culture; type: cell-based, Mycobacterium abscessus; settings: Mycobacteroides abscessus
[8] = test system: intracellular Mab ATCC19977 in THP-1 macrophages; type: cell-based, Mycobacterium abscessus; settings: 48 h treatment, compared to the start of treatment
In short: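 Intracellular bactericidal assay in THP-1-derived macrophages infected with M. abscessus subsp. abscessus ATCC19977. Test compound was added 2 h after infection at 1 and 10 µM and left on for 48 h. Each condition was run in technical triplicate.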

[9] = test system: Mab type strain ATCC19977
in vitro = settings: human, plasma
[10] = test system: Mab type strain ATCC19977; test: microbe, parasite or virus in culture; settings: Mycobacteroides abscessus, ATCC19977, read-out: IC50 in CAMHB
[11] = as published previously ref 28; cited from earlier work
[12] = Table 2

Q: For `CO[C@H]1/C=C/O[C@@]2(C)Oc3c(C)c(O)c4c(c3C2=O)C2=NC3(CCN(CC(C)C)CC3)NC2=C(NC(=O)/C(C)=C\C=C\[C@H](C)[C@H](O)[C@@H](C)[C@@H](O)[C@@H](C)[C@H](OC(C)=O)[C@@H]1C)C4=O` [RBT, Rifabutin], which “WT Mab MIC” value [1] is on record?
A: 2.0 µM

Q: What about the MBC ([2]; Mycobacteroides abscessus, ATCC19977, read-out: MBC90) of the same compound?
A: 3.5 µM (≈ 2.96 µg/mL)

Q: And the “kill plateau at 8× MIC” value ([2]; replicating cultures, 3 d)?
A: approximately 2 log

Q: And the IC50 [3]?
A: 700 nM

Q: And the fraction unbound (Caseum binding)?
A: 0.0094

Q: What about the “fAUC/MIC at 10 mg/kg” value ([4]; AUC corrected for fraction unbound) of the same compound?
A: 0.2

Q: What about the Bioavailability ([4]; CD-1 mice, oral) of the same compound?
A: 69.2%

Q: What about the half-life ([4]; female, CD-1, mouse, plasma) of the same compound?
A: 4.3 h

Q: What about the clearance ([4]; female, CD-1, mouse, plasma, iv, 5 mg/kg) of the same compound?
A: 10.3 mL/min/kg

Q: What about the Vd ([4]; female, CD-1, mouse, plasma, iv, 5 mg/kg, Vd, CD-1 mice, i.v. 5 mg/kg) of the same compound?
A: 3.9 L/kg

Q: What about the “plasma concentrations relative to potency values” ([4]; oral 25 mg/kg, CD-1 mice) of the same compound?
A: did not achieve therapeutic concentrations

Q: And the “THP-1 IC/EC” value [5]?
A: 26

Q: And the “CYP3A4 induction @ 1 µM” value (CYP3A4 mRNA; 1 µM)?
A: 33 fold and 33.4 fold

Q: And the “CYP3A4 induction @ 10 µM” value (CYP3A4 mRNA; 10 µM)?
A: 43 fold and 42.7 fold

Q: And the “HepG2 CC50/MIC” value (HepG2 cells)?
A: 154

Q: What about the “effect on lung bacterial burden” value [6] of the same compound?
A: neither reduced lung burden nor prevented bacterial growth

Q: And the frequency of resistance (Mab ATCC19977)?
A: 2.6 × 10^−8

Q: What about the MIC50 ([7]; read-out: MIC50 against clinical isolates) of the same compound?
A: 4.7 µM (≈ 3.98 µg/mL)

Q: What about the MIC90 ([7]; read-out: MIC90 against clinical isolates) of the same compound?
A: 9.1 µM (≈ 7.71 µg/mL)

Q: And the “activity against intracellular Mab in macrophages at 1 and 10 µM” value [8]?
A: did not inhibit intracellular growth of Mab

Q: And the IC50 serum shift [9]?
A: 8.1 fold

Q: What about the fraction unbound (in vitro; fu human, human plasma) of the same compound?
A: 0.036

Q: What about the fraction unbound (in vitro; plasma fu (human), Table 2) of the same compound?
A: 0.0384

Q: What about the IC50 [10] of the same compound?
A: 1200 nM

Q: What does the source list for `O=C1CCc2c(OC[C@]3(O)CCN(c4c(F)cc(Cl)cc4F)C[C@H]3O)ccc(F)c2N1` [OPC-167832, Quabodepistat]?
A: plasma fu [11]: ~ 1%; fraction unbound (in vitro): 0.0122; IC50 [10]: 120 nM

Q: For `CO[C@H]1/C=C/O[C@@]2(C)Oc3c(C)c(O)c4c(c3C2=O)C2=NC3(CCN(CC(C)C)CC3)NC2=C(NC(=O)/C(C)=C/C=C/[C@H](C)[C@H](O)[C@@H](C)[C@@H](O)[C@@H](C)[C@H](OC(=O)Nc2c(C)nc3ccccn23)[C@@H]1C)C4=O` [UMN-131], which IC50 serum shift [9] is on record?
A: 3.3 fold

Q: What about the IC50 ([9]; read-out: IC50 in 1:1 CAMHB:hSerum, 1:1 CAMHB:human serum) of the same compound?
A: 200 nM

Q: What about the IC50 ([9]; read-out: IC50 in CAMHB, CAMHB devoid of plasma proteins) of the same compound?
A: 60 nM

Q: What about the “plasma fu (human)” value [12] of the same compound?
A: 6.55%
